This is one part of a sample in which hits are shown more often than they occur.
Fibroblast inh = antiproliferative effect on LL 47 fibroblasts – human, LL 47 cells, CellTiter-Glo luminescence, primary screen | LL 47 human lung fibroblast viability, ATP luminescence; hits give low values | viability, % at 10 µM | actives 1.1% (n = 85,000) | AID 719, 2007;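 active = viability at or below 50% in the single dose screen; inactive = viability above 50%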;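 note: compound exposure lasted 72 h before the ATP readout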
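test system = LL 47 human lung fibroblasts | amount = 1,150 fibroblasts seeded per well | medium = 15% FBS in IMEM | times = overnight cell rest, 72 h compound treatment at 37 °C | measured by = CellTiter-Glo luminescence measuring cellular ATP | read-out = viability percentage against median untreated-cell control | benchmarks = cell-only wells, no compound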
HCT116 bCat-KO = primary screen for growth suppressors in beta-catenin knockout HCT116 cells (colon tumor, human); HCT116 beta-catenin knockout viability, CellTiter-Glo, 60 h; hits give low values; viability, % at 10 µM; actives 1.5% (n = 140,000); AID 818, 2007;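 active = viability at or under a set limit, the compound median less 4 SD, cut at about 6% in these data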
PTK2B oligo ant = antagonists of Pyk2 self-association, primary screen, Q293 cells, FERM NanoBiT luminescence, HTS; z-score (the deposit names both 25 µM and 10 µM); Protein-tyrosine kinase 2-beta (Homo sapiens), Q14289; hits give low values; actives 0.83% (n = 99,000);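 active = Z-score of -3 or lower, scaled per plate to the spread of control and sample wells; inactive = z-score above -3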;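 note: negative z-score means lost luminescence so less FERM oligomerization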
Target sequence (Q14289 whole entry, looked up): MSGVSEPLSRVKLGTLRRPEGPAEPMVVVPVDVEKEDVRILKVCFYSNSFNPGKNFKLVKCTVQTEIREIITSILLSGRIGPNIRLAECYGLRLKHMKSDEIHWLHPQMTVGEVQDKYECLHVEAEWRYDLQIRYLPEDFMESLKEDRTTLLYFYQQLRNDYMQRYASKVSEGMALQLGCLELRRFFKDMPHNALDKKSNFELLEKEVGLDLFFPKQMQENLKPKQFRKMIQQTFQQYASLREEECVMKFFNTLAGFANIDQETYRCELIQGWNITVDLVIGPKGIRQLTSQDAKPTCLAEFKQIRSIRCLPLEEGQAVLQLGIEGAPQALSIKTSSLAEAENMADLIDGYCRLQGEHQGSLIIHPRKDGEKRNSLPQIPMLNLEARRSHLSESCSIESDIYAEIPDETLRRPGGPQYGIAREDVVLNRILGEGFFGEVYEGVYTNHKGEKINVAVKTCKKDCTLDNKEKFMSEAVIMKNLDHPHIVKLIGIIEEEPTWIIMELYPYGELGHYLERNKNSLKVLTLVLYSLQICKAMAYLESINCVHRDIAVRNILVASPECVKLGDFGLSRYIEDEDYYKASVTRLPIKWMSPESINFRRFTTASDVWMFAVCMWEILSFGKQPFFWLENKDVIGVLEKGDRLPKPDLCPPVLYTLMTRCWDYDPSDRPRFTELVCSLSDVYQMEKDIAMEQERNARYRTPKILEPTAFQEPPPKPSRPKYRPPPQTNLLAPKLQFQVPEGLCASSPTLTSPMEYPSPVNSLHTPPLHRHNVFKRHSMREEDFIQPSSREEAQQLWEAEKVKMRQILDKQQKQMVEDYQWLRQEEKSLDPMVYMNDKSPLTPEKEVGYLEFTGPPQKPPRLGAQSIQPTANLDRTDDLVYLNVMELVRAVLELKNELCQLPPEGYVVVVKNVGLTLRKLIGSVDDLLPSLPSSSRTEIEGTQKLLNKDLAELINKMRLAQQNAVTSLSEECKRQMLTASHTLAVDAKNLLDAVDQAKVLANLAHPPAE
H69AR inhibit = proliferation blockers of H69AR lung cancer cells, primary screen, cell-based, human, 86K library; H69AR lung tumor viability, ATP luminescence, 72 h; hits give low values; viability, % at 10 µM; actives 6% (n = 85,000);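 active = viability at or below 40%; inactive = viability above 40%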;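 note: multidrug resistant small cell line overexpressing MRP-1 efflux transporter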
HUVEC prolif 384 = inhibitors of HUVEC proliferation, primary screen, cell-based, 384-well | viability, % at 10 µM (by protocol) | AID 648, 2007 | CellTiter-Glo luminescence, 72 h; hits give low values | actives 1.1% (n = 86,000);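 active = viability at or below 30%; inactive = viability above 30%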
HCT116 PTEN-null = growth suppression of PTEN-null HCT116, primary screen, cell-based, CellTiter-Glo; HCT116 PTEN-null viability, 60 h; hits give low values; viability, % at 10 µM; actives 1.2% (n = 140,000); AID 827, 2007;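 active = viability at or below a set limit, 4 SD under the median of all tested compounds, cut at about 3.7% in these data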;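 note: PTEN knockout HCT116 line with beta catenin targeted HCT116 as companion control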
Hits are given with their value; - = inactive; . = no result shown.

SMILES	Fibroblast inh	HCT116 bCat-KO	PTK2B oligo ant	H69AR inhibit	HUVEC prolif 384	HCT116 PTEN-null
CCOC(=O)c1sc(=NC(=O)c2cc(OC)c(OC)c(OC)c2)n(C)c1C	-	-	-	11	-	-
Cc1ccc(NC(=O)/C=C/c2ccc([N+](=O)[O-])s2)c(C)c1	.	2.6	.	.	.	1.1
COc1cc(CNC(C)(C)CO)cc(Br)c1OCc1ccc(Cl)cc1	.	-	.	.	.	-
Cc1noc2ncnc(Oc3ccccc3)c12	.	-	-	.	.	-
Cc1ccc(-c2nn3c(-c4cccc(Cl)c4)nnc3s2)cc1	-	.	.	21	-	.
COC(=O)CSC1=C(C#N)C(c2cccc(OC)c2)CC(=O)N1 (stereo not given)	-	-	.	-	-	-
CCCn1c(SCC(=O)Nc2cc(S(=O)(=O)N3CCOCC3)ccc2OC)n[nH]c1=O	.	-	.	.	.	-
Cc1ccccc1-c1nc(CN2CCC(C(=O)NCCCN3CC(C)CC(C)C3)CC2)c(C)o1 (stereo not given)	-	-	-	-	14	-
Clc1ccc(Cn2cc(/C=N/n3cnnc3)c3ccccc32)c(Cl)c1	-	-	-	-	13.1	-
CCOc1ccc(-c2nn3c(-c4ccc(OC)cc4)nnc3s2)cc1	-	.	.	-	-	.
CCCC12CN3CCN(CC(C3)/C1=N\NC(=O)c1ccc(C(C)(C)C)cc1)C2	.	-	.	.	.	-
COc1ccc(N2C(=O)CC(Sc3ncn[nH]3)C2=O)c(OC)c1 (stereo not given)	-	-	-	1.6	-	-
O=C(OCc1cc(=O)n2cc(Br)ccc2n1)c1ccc(Cl)c(S(=O)(=O)NCc2ccccc2)c1	.	-	.	.	.	-
COc1cc(/C=N/N(C)c2ccccc2)cc(Cl)c1O	-	-	-3	16	-	-
N/N=C(\c1ccccc1)C12CN3CN(CN(C3)C1)C2	.	-	.	.	.	-
O=C(NNC1=C(C(=O)C(F)(F)F)CCC1)c1cccc(Cl)c1	-	-	-	29	23	-
Cc1ccc(S(=O)(=O)Cc2ccc(C(=O)N3CCN(c4cc(C)ccc4C)CC3)o2)cc1	-	-	-	17	-	-
CC(/C=N/NC(=O)c1cc(-c2cccnc2)nc2c1c(C)nn2-c1ccccc1)=C\c1ccccc1	.	-	.	.	.	-
Cc1ccc(S(=O)(=O)N(C)C)cc1NC(=O)CN1C(=O)NC2(CCCc3ccccc32)C1=O (stereo not given)	.	-	.	.	.	-
COc1cc2[nH]c3c(N4CCN(c5ccccn5)CC4)ncnc3c2cc1OC	-	-	-	24.3	-	2.7
Cc1cc(C)c(S(=O)(=O)N2CCCOC2CNC(=O)C(=O)NCc2cccs2)c(C)c1 (stereo not given)	.	-	.	.	.	-
Cc1cc(O)c(-c2n[nH]c3c2C(c2cccc(O)c2)N(Cc2cccnc2)C3=O)cc1Cl (stereo not given)	-	-	-3.9	.	-	-
C=CCNC(=O)CCCc1ccccc1	-	-	-	1.4	-	-
COc1ccc(C(=O)Nc2ccccc2C(=O)NC(C(=O)NCc2ccco2)C(C)C)cc1 (stereo not given)	39	1.2	-	1.2	-	2.0
Cc1cccc(NC(=S)N/N=C/c2ccc([N+](=O)[O-])s2)c1	.	1.0	-	.	.	0.8
SMILES	Fibroblast inh	HCT116 bCat-KO	PTK2B oligo ant	H69AR inhibit	HUVEC prolif 384	HCT116 PTEN-null
CC(C)(C)c1ccc(C2(C)NC(=O)N(CC(=O)NCc3cccs3)C2=O)cc1 (stereo not given)	.	-	.	.	.	-
Cc1nn(-c2ccccc2)c(Cl)c1C(=O)OC(C)C(=O)NC(=O)NC1CCCCC1 (stereo not given)	-	-	-4.2	-	-	-
COc1ccc(N(C(=O)c2ccco2)S(=O)(=O)c2cc(Cl)c(Cl)cc2Cl)cc1	-	-	-	20	-	-
O=C(Nc1cccc(C(F)(F)F)c1)c1ccc2nc(-c3ccco3)c(-c3ccco3)nc2c1	-	-	-	32	-	-
O=C(Nc1ccccc1C(=O)Nc1ccc2c(c1)OCO2)c1ccco1	-	-	-	34	-	-
COc1cc(CN2CCN(c3cccc(Cl)c3)CC2)cc(OC)c1OC	-	-	-	26	-	-
c1ccc2[nH]c(CSc3nc4ccccc4o3)nc2c1	-	-	-	-	-	-
COc1ccc(Cl)cc1C(=O)Nc1nnn(C)n1	-	-	-	-	-	-
C/C(=N\NC(=O)c1ccc(=O)[nH]n1)c1cccnc1	.	-	.	.	.	-
CCOc1ccc(C(=O)NC(=S)NC2CCCC2)cc1[N+](=O)[O-]	.	-	.	.	.	-
CCC1(C)CC(c2nc(-c3ccc(OC)cc3)cs2)CCS1 (stereo not given)	.	-	.	.	.	-
CC(C)N(C(=O)CSc1nn2c(=O)c(C(C)(C)C)nnc2s1)c1ccccc1	.	-	-	14.3	-	-
CCn1c(SCC(=O)N2CCCc3ccccc32)nnc1-c1c[nH]c2ccccc12	-	-	-	23.4	-	-
COc1ccc(N2CCCn3c2nc2c3c(=O)n(Cc3ccc(F)cc3)c(=O)n2C)c(OC)c1	-	.	-	-	-	.
O=C(CSc1nccn1-c1ccccc1)c1ccc(Br)cc1	.	-	-	.	.	-
CCN1C(=O)/C(=C2\SC(=S)N(CCCOC)C2=O)c2ccccc21	-	-	-	31	-	-
Cc1cc(C)cc(N(CC(=O)Nc2ccccc2-c2ccccc2)S(=O)(=O)c2ccccc2)c1	.	-	.	.	.	-
C=CCn1c(C)cc(C(=O)CSc2nnc(-c3cccc(S(=O)(=O)N(CC)CC)c3)o2)c1C	-	-	-	-	-	-
O=C(Nc1cccc(S(=O)(=O)C(F)F)c1)c1ccc(Cl)c(S(=O)(=O)N2CCOCC2)c1	.	-	-3	.	.	-
CCOc1cc(/C=C(\C#N)c2[nH]nc(N)c2C#N)ccc1O	-	-	-3.14	36.6	-	-
CCN(CC)S(=O)(=O)c1cccc(-c2nnc(SC(C)C(=O)NCCC3=CCCCC3)o2)c1 (stereo not given)	-	-	-	33.2	-	-
COc1ccccc1-c1cc(SC)c(C#N)c(=O)o1	.	-	.	.	.	-
Cc1sc2nc(SCC(=O)NCc3ccco3)n(-c3ccccc3)c(=O)c2c1C	-	-	-	-	-	-
CCOC(=O)/C(=C\c1cccc(O)c1)c1nc2sc(C)c(C)c2c(=O)[nH]1	.	-	.	.	.	-
CCOC(=O)c1cc2c(N)c(C(=O)c3cc(C#N)c(SC)nc3C)sc2nc1C	.	-	-	16	-	-
N#Cc1ccccc1/C=N/Nc1nc(-c2ccccc2)c2cc(Br)ccc2n1	.	2.1	-	.	.	-
Nc1c(C(=O)Nc2ccc3c(c2)OCCO3)nnn1CCc1ccccc1	41	-	.	37	-	-
O=C(NNC(=O)c1ccc([N+](=O)[O-])o1)c1ccccc1	43	-	-	-	-	-
O=C(/C=C\c1cn(-c2ccccc2)nc1-c1ccccc1)Nc1nccs1	.	1.6	.	.	.	1.2
Cc1cc(C)c2nc(NC(=O)c3cc(C)on3)sc2c1	-	-	-	-	-	-

Compound activity as filed in PubChem BioAssay.
